Common to all, as to assay type: toxicity
Holding throughout (conditions): dog, read-out: Ratio CC50/EC50

The nature of series [1]: Selectivity ratio of CC50 for MDCK cells to EC50 for pandemic Influenza A virus A/TW/2235/09 (H1N1) SO4. The method in brief: (§1)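 MDCK cells (2 × 10^4/well, E10, 16–24 h) infected at nine-fold TCID50 with compound for 72 h, 37 °C, 5% CO2. Cells were fixed in 4% paraformaldehyde and stained with crystal violet; EC50 is from Reed–Muench. For CC50, cells had compound alone for 72 h, then MTT 3 h, DMSO, A570, Reed–Muench. SI = CC50/EC50; three independent experiments.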

Series [2] can be described thus: Selectivity ratio of CC50 for MDCK cells to EC50 for Influenza A virus A/TW/00482/13. The method in brief:
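SI is calculated as CC50 (MDCK, 72 h MTT) divided by EC50 (72 h crystal-violet CPE assay in MDCK).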

Series [3] can be described thus: Selectivity ratio of CC50 for MDCK cells to EC50 for Influenza A virus A/TW/01061/14. The method in brief:
as §1

Consider `C=C(CC(=O)Nc1ccc(F)cc1F)C(=O)Nc1ccc(F)cc1F`, for which the results for the selectivity ratio in series [1], in series [2] and in series [3] were 36, 22 and 21, respectively.

Source of the values: ChEMBL document CHEMBL4316597, “Design, Synthesis, and Biological Evaluation of Itaconic Acid Derivatives as Potential Anti-Influenza Agents” (J Med Chem, 2019).
